Results as given in paper PMC7397943 (Journal of Ethnopharmacology, 2020).

Legend:
[1] = test system: NF–κB; test: NF–κB activity: MT–2 cells transfected with NF–κB–Luc plasmid; format: cell-based
In short: (§1)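 MT-2 cells were electroporated at 260 V in serum-free RPMI with a luciferase reporter: pNL4.3-Luc (whole HIV-1 genome), 3-enh-κB-ConA-luc (three κB copies), or Sp1-Luc (two Sp1 sites). Cells were seeded in complete RPMI with serial dilutions or one selected concentration of test compound at 37 °C for 48 h. PMA 100 nM was the reference. RLUs were expressed as % of DMSO control, with Bonferroni-corrected one-way ANOVA.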

[2] = test system: Sp1; test: Sp1 activity: MT–2 cells transfected with Sp1–Luc plasmid; format: cell-based; details: 48 h
In short: as §1

[3] = Cell viability in mock–infected MT–2 cells; format: cell-based; details: human, mock-infected MT-2 cells
In short: (§2)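 Test compound (from 10 mg/mL or 10 mM DMSO stocks) was added at graded concentrations to mock-infected MT-2 cells, run in parallel with the 48 h antiviral assay. Cells were grown in RPMI-1640 with 10% FBS, 2 mM L-glutamine and penicillin/streptomycin at 37 °C, 5% CO2. Viability was read by CellTiter Glo as % of the DMSO-matched control. CC50 came from non-linear regression.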

[4] = test system: recombinant HIV–1 (NL4.3–Ren); format: cell-based; details: Human immunodeficiency virus 1, MT2, 48 h, read-out: IC50 μM HIV (CI95%; R2), isolated compounds, MT–2 cells, wild type HIV NL4.3–Ren
In short: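 MT-2 cells (RPMI-1640, 10% FBS, 2 mM L-glutamine, penicillin/streptomycin; 37 °C, 5% CO2) were infected with NL4.3-Ren supernatant (100.000 RLUs or 20 ng p24 per well) alongside serial dilutions of test compound (10 mM DMSO stock). Enfuvirtide served as control. After 48 h, lysates were read for Renilla-luciferase RLUs against vehicle-matched untreated cells (100%). IC50 came from non-linear regression.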

[5] = test system: HIV transcription (pNL4.3–Luc); test: HIV transcription assay: MT–2 cells transfected with pNL4.3–Luc; format: cell-based, HIV–1
In short: as §1

[6] = test system: THP–1 cells; test: Glutathione determination; format: cell-based; details: maximum redox index reached, maximum 1 (all glutathione reduced)
In short: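 THP-1 cells were treated with serial dilutions of test compound, with resveratrol as reference. Cells were lysed in 0.1 M sodium phosphate/0.005 M EDTA, pH 8, plus 60% HClO4 (10 μL/mL), then spun at 6000g for 10 min at 4 °C. GSH and GSSG were measured by OPT fluorescence (ex 350/em 420 nm) against a GSH standard curve. Redox index = GSH/(GSH+GSSG), maximum 1. EC50 and Emax came from non-linear dose-response fits.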

[7] = test system: VSV pseudotyped HIV (VSV–HIV); test: microbe, parasite or virus in culture; format: cell-based, HIV–1; details: for IC50: Vesicular stomatitis virus, MT2, 48 h, read-out: IC50 μM VSV–HIV (CI95%; R2); for Effect on viral entry: comparison of HIV IC50 and VSV–HIV IC50 in MT–2 cells
[8] = test system: MT–2 cells; test: Cell viability in mock–infected MT–2 cells; format: cell-based; details: MT–2 cells
In short: as §2

[9] = fixed concentration 20 μM, NF–κB–Luc, 48 h
[10] = fixed concentration 20 μM, pNL4.3–Luc, 48 h

COc1c(OC)c(O)c2c(=O)cc(-c3ccc(O)cc3)oc2c1OC [Xanthomicrol, xanthomicrol]
Effect on NF–κB activity [1, 9]: weak inhibition of NF–κB
Effect on Sp1 activity ([2]; fixed concentration 20 μM): no effect on Sp1
CC50 at 48 h [3]: > 100 µM
IC50 [4]: 17.4 µM
Effect on HIV transcription [5, 10]: active as HIV transcriptional inhibitor
Emax (CI95%) [6]: 0.93 (0.81–1.04)
IC50 [7]: 34.4 µM
Effect on viral entry [7]: HIV–1 entry is impaired

C=C1C(=O)O[C@@H]2[C@H]1CC[C@H](C)[C@@H]1CCC(=O)[C@@]21C [Damsin, damsin]
Effect on NF–κB activity ([1]; 4 μM, NF–κB–Luc, 48 h, vs untreated control): completely inhibits
Effect on Sp1 activity ([2]; 4 μM, vs untreated control): completely inhibits
Concentrations toxic to MT–2 cells [8]: higher than 20 μM
CC50 at 48 h [3]: 20 to 100 µM
IC50 [4]: 0.84 µM
Effect on HIV transcription ([5]; 4 μM, pNL4.3–Luc, 48 h, vs untreated control): completely inhibits
IC50 [7]: 0.83 µM
Effect on viral entry [7]: viral entry is not their target

COc1ccc(-c2cc(=O)c3cc(OC)ccc3o2)c(OC)c1 [Trimethoxyflavone, 6,2′,4′–trimethoxyflavone]
Effect on NF–κB activity [1, 9]: almost complete inhibition
Effect on Sp1 activity ([2]; fixed concentration 20 μM): almost complete inhibition
CC50 at 48 h [3]: > 100 µM
IC50 [4]: 28.4 µM
Effect on HIV transcription [5, 10]: almost complete inhibition
Emax (CI95%) [6]: 0.74 (0.47–1.00)
IC50 [7]: 35.6 µM
Effect on viral entry [7]: ruling out an effect on viral entry

Oc1ccc(/C=C/c2cc(O)cc(O)c2)cc1 [Resveratrol, resveratrol, reference compound]
Emax (CI95%) [6]: 0.94 (0.92–0.96)

C[C@]12CCC(=O)C=C1C=C[C@@H]1[C@@H]2CC[C@@]2(C)[C@H]1CC[C@@]21CCC(=O)O1 [Canrenone, canrenone]
Effect on NF–κB activity ([1]; one selected active concentration (not given)): more powerful activity as a NF–κB inhibitor than as a Sp1 inhibitor
Toxicity at 100 μM ([8]; 100 μM): slight toxicity
CC50 at 48 h [3]: ~100 µM
IC50 [4]: 18.9 µM
Effect on HIV transcription ([5]; one selected active concentration (not given), compared with damsin): slightly less active
IC50 [7]: 14.2 µM
Effect on viral entry [7]: viral entry is not their target
